Drawing on ChEMBL document CHEMBL4390676, “Discovery of Bisubstrate Inhibitors for Protein N-Terminal Methyltransferase 1” (J Med Chem, 2019), this text covers inhibition, IC50 and Activity for three compounds.

Test [1] deals with T1, N-terminal Xaa-Pro-Lys N-methyltransferase 1 (Homo sapiens) (UniProt Q9BV86).
T1 sequence (whole entry): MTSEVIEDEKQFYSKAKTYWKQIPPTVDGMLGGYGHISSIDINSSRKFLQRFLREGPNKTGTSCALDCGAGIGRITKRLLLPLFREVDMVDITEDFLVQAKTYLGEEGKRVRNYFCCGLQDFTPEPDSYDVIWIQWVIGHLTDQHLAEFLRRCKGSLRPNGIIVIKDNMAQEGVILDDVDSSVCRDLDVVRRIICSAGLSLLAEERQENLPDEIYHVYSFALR
The test is described as follows: Inhibition of recombinant human full-length His6-tagged NTMT1 (1 to 222 residues) expressed in Escherichia coli BL21-CodonPlus(DE3)-RIL competent cells at 10 uM using GPKRIA as substrate preincubated for 10 mins in presence of SAM followed by substrate addition by fluorescence assay.

Test [2] has as its target T2, N-terminal Xaa-Pro-Lys N-methyltransferase 1 (Homo sapiens, UniProt Q9BV86).
T2 sequence (Q9BV86 whole entry): T1 sequence (whole entry)
The test is described as follows: Inhibition of recombinant human full-length His6-tagged NTMT1 (1 to 222 residues) expressed in Escherichia coli BL21-CodonPlus(DE3)-RIL competent cells using peptide substrate in presence of SAM by fluorescence assay. The method, boiled down: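 SAHH-coupled fluorescence assay that tracks SAH formation by NTMT1. SAM and peptide substrate GPKRIA are each at their Km values. IC50 is taken from dose–response curves, n = 3.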

Test [3] can be described thus: Inhibition of Trypanosoma brucei N-terminal His6-tagged PRMT7 expressed in Escherichia coli BL21-CodonPlus(DE3)-RIL using H4-21 peptide as substrate preincubated for 10 mins in presence of SAM followed by substrate addition by fluorescence assay.
For test [4], the target named is T3, Histone-lysine N-methyltransferase SETD7 (Homo sapiens) (UniProt Q8WTS6).
T3 sequence (whole entry): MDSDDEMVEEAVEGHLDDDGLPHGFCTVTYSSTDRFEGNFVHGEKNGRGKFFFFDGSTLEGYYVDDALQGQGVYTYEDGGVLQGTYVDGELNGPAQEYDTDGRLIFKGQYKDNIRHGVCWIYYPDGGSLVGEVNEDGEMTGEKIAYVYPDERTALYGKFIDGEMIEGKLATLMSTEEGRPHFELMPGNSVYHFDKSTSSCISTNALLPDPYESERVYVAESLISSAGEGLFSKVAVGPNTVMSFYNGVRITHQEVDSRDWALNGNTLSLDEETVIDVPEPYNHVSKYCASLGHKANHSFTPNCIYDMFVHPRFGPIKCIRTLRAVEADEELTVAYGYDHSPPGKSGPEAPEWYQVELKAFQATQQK
The test is described as follows: Inhibition of human His-tagged SETD7 (1 to 366 residues) expressed in Escherichia coli assessed as enzyme residual activity at 10 uM using H3-21 peptide as substrate preincubated for 10 mins in presence of SAM followed by substrate addition by fluorescence assay relative to control. The method, boiled down:
(§1)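 Selectivity panel with inhibitor at 3.3, 10, 33 or 100 μM. Enzyme activity is given as percent of control, mean of duplicate experiments (n = 2).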

The target of test [5] is T1, N-terminal Xaa-Pro-Lys N-methyltransferase 1 (Homo sapiens). In words: Inhibition of recombinant human full-length His6-tagged NTMT1 (1 to 222 residues) expressed in Escherichia coli BL21-CodonPlus(DE3)-RIL competent cells assessed as reduction in GPKRIA trimethylation at 100 nM preincubated for 10 mins in presence of SAM followed by GPKRIA addition and measured after 20 mins by MALDI TOF-MS analysis. The procedure, abridged:
(§2)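 Orthogonal MALDI-MS assay that directly follows α-N-amine methylation of substrate peptide GPKRIA by NTMT1 over 20 min. Methylated peptide products were monitored by mass spectrometry.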

Test [6] has as its target Protein arginine N-methyltransferase 1 (Rattus norvegicus) (UniProt Q63009). The test is described as follows: Inhibition of rat His6-tagged PRMT1 expressed in Escherichia coli BL21(DE3) assessed as enzyme residual activity at 3.3 uM using H4-21 peptide as substrate preincubated for 10 mins in presence of SAM followed by substrate addition by fluorescence assay relative to control. The procedure, abridged:
as §1

In test [7] the target is T3, Histone-lysine N-methyltransferase SETD7 (Homo sapiens). The test is described as follows: Inhibition of human His-tagged SETD7 (1 to 366 residues) expressed in Escherichia coli assessed as enzyme residual activity at 3.3 uM using H3-21 peptide as substrate preincubated for 10 mins in presence of SAM followed by substrate addition by fluorescence assay relative to control. The procedure, abridged:
as §1

Test [8] concerns the target T1, N-terminal Xaa-Pro-Lys N-methyltransferase 1 (Homo sapiens). The test is described as follows: Inhibition of recombinant human full-length His6-tagged NTMT1 (1 to 222 residues) expressed in Escherichia coli BL21-CodonPlus(DE3)-RIL competent cells assessed as reduction in GPKRIA di-methylation at 100 nM preincubated for 10 mins in presence of SAM followed by GPKRIA addition and measured after 20 mins by MALDI TOF-MS analysis. The procedure, abridged: as §2

The target is the same in test [9]. In words: Bi-substrate inhibition of recombinant human full-length His6-tagged NTMT1 (1 to 222 residues) expressed in Escherichia coli BL21-CodonPlus(DE3)-RIL competent cells using varying levels of GPKRIA as substrate preincubated for 10 mins in presence of varying levels of SAM followed by substrate addition by fluorescence assay. The method, boiled down: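 Kinetic mechanism study in the SAHH-coupled fluorescence assay. IC50 curves were run at varying SAM with fixed GPKRIA, and at varying GPKRIA with fixed SAM. IC50 values were plotted against SAM or peptide concentration by linear regression.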

Test [10] has the same target. The test is described as follows: Inhibition of recombinant human full-length His6-tagged NTMT1 (1 to 222 residues) expressed in Escherichia coli BL21-CodonPlus(DE3)-RIL competent cells assessed as residual enzyme activity at 10 uM using GPKRIA as substrate preincubated for 10 mins in presence of SAM followed by substrate addition by fluorescence assay relative to control. The procedure, abridged: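 NTMT1 residual activity […] with SAM and GPKRIA at Km. Values are means of triplicate experiments (n = 3).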

Test [11] concerns the target T3, Histone-lysine N-methyltransferase SETD7 (Homo sapiens). In words: Inhibition of human His-tagged SETD7 (1 to 366 residues) expressed in Escherichia coli assessed as enzyme residual activity at 33 uM using H3-21 peptide as substrate preincubated for 10 mins in presence of SAM followed by substrate addition by fluorescence assay relative to control. The procedure, abridged:
as §1

Test [12] deals with Protein arginine N-methyltransferase 1 (Rattus norvegicus, UniProt Q63009). The test is described as follows: Inhibition of rat His6-tagged PRMT1 expressed in Escherichia coli BL21(DE3) using H4-21 peptide as substrate preincubated for 10 mins in presence of SAM followed by substrate addition by fluorescence assay.
Test [13] concerns the target T4, Histone-lysine N-methyltransferase EHMT2 (Homo sapiens) (UniProt Q96KQ7).
T4 sequence (whole entry): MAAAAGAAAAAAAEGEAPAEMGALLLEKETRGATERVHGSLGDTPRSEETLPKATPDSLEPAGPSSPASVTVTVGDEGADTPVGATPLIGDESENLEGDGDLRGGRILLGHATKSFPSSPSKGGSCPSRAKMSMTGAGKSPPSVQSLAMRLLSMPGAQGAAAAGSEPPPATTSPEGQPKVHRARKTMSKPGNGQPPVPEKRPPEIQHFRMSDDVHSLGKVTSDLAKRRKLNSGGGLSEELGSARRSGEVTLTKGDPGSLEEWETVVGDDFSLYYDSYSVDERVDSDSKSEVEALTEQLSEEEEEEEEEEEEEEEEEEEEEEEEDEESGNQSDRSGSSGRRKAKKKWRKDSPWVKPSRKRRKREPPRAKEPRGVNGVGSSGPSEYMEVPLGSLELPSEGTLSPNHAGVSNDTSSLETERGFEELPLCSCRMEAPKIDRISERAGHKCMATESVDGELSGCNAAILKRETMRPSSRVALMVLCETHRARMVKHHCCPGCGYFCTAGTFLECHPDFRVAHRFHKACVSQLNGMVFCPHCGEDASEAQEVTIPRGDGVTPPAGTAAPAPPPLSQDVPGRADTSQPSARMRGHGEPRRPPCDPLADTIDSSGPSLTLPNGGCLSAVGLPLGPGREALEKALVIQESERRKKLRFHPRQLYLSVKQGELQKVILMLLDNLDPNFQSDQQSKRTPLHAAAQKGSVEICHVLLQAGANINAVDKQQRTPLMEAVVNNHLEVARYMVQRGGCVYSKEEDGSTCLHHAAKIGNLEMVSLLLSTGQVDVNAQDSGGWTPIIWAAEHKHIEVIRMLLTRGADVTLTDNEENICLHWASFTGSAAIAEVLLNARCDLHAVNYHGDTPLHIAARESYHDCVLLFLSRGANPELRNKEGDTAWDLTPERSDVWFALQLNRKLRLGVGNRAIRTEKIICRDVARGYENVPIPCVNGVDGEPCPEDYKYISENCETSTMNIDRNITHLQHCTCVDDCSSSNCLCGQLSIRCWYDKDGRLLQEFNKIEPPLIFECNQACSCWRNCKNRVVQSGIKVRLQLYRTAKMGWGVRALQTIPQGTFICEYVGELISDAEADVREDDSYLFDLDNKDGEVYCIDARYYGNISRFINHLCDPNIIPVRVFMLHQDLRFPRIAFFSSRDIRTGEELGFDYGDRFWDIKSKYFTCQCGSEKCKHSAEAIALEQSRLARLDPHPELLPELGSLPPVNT
In words: Inhibition of human His-tagged G9a (913 to 1193 residues) expressed in Escherichia coli BL21-CodonPlus(DE3)-RIL assessed as enzyme residual activity at 100 uM using H3-21 peptide as substrate preincubated for 10 mins in presence of SAM followed by substrate addition by fluorescence assay relative to control. The method, boiled down:
as §1

The term IC50 denotes the concentration at which inhibition is half-maximal.

Each structure is given as a SMILES string. Activity calls are given as the source filed them. The calls are words filed in the database; no cut-off is given here. Residues, ends and D or L forms follow the SMILES beside them. *: point of attachment. X1 = Nc1ncnc2c1ncn2[C@@H]1O[C@H](CN(CCCN2CCC[C@H]2C(=O)*)CC[C@H](N)C(=O)O)[C@@H](O)[C@H]1O Bounds are passed on as bounds.

Sequence of Protein arginine N-methyltransferase 1 (Rattus norvegicus) (Q63009 whole entry, looked up): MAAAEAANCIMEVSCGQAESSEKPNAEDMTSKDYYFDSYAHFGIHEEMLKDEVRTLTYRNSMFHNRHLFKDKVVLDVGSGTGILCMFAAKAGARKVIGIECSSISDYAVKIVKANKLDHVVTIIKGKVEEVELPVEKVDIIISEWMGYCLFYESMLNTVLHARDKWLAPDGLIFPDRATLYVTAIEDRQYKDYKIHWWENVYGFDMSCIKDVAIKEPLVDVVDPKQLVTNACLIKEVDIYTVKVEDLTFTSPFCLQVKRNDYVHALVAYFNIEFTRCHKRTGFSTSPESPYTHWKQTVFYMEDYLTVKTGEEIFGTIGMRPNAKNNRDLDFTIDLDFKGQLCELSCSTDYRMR
Sequence of Protein arginine N-methyltransferase 1 (Q63009 whole entry): as the sequence (Q63009 whole entry, looked up) above

Turning to `Nc1ncnc2c1ncn2C1O[C@H](CN(CCCN2CCC[C@H]2C(=O)O)CC[C@H](N)C(=O)O)[C@@H](O)[C@H]1O` (single isomer, unassigned), in [1], the inhibition entry is “inactive”.

Consider `N=C(N)NCCC[C@H](NC(=O)[C@H](CCCNC(=N)N)NC(=O)[C@H](CCCNC(=N)N)NC(=O)[C@@H]1CCCN1C(=O)CNCCCN(CC[C@H](N)C(=O)O)C[C@H]1O[C@@H](n2cnc3c(N)ncnc32)[C@H](O)[C@@H]1O)C(=O)N[C@@H](CO)C(N)=O`, for which, in test [2], the concentration for half-maximal inhibition (IC50) amounted to 0.94 µM.

Regarding `CC[C@H](C)[C@H](NC(=O)[C@H](CCCNC(=N)N)NC(=O)[C@H](CCCCN)NC(=O)[C@@H]1CCCN1C(=O)[C@@H]1CCCN1CCCN(CC[C@H](N)C(=O)O)C[C@H]1O[C@@H](n2cnc3c(N)ncnc32)[C@H](O)[C@@H]1O)C(=O)N[C@@H](C)C(N)=O` (X1-PKRIA-NH2), the IC50 in test [3] is above 10 µM; in [12] it was above 33 µM. The Activity was 99% in [4]; 97% in test [6]; 94% in [7]; 14% in test [10]; 97% in test [11]; 78% in test [13]. Besides, the inhibition result in test [5], in test [8] and in test [9] was “Active” each time.
